# In ChEMBL document CHEMBL3352683, “Rational design of urea-based glutamate carboxypeptidase II (GCPII) inhibitors as versatile tools for specific drug targeting and delivery” (Bioorg Med Chem, 2014):
# Target: Glutamate carboxypeptidase 2 (Homo sapiens, UniProt Q04609)
# Test: Inhibition of human recombinant N-terminal Avi-tagged glutamate carboxypeptidase 2 extracellular domain (44 to 750 amino acids) using pteroyl-di-L-glutamate substrate by HPLC method
# How it was run: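 Avi-GCPII (0.2 ng) in 25 mM Bis-Tris propane, 150 mM NaCl, 0.001% octaethylene glycol monododecyl ether, pH 7.4, preincubated with inhibitor (ten concentrations) 5 min at 37 °C. Reaction started with pteroyl-di-L-glutamate (20 µl of 4 µM stock), run 20 min at 37 °C, stopped with 2-PMPA. Substrate and product separated by isocratic HPLC, detected at 281 nm; IC50 from full curves, Ki mean ± SD, duplicate or triplicate.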
# Glutamate carboxypeptidase 2, sequence (Q04609 whole entry, the tested form may be a part): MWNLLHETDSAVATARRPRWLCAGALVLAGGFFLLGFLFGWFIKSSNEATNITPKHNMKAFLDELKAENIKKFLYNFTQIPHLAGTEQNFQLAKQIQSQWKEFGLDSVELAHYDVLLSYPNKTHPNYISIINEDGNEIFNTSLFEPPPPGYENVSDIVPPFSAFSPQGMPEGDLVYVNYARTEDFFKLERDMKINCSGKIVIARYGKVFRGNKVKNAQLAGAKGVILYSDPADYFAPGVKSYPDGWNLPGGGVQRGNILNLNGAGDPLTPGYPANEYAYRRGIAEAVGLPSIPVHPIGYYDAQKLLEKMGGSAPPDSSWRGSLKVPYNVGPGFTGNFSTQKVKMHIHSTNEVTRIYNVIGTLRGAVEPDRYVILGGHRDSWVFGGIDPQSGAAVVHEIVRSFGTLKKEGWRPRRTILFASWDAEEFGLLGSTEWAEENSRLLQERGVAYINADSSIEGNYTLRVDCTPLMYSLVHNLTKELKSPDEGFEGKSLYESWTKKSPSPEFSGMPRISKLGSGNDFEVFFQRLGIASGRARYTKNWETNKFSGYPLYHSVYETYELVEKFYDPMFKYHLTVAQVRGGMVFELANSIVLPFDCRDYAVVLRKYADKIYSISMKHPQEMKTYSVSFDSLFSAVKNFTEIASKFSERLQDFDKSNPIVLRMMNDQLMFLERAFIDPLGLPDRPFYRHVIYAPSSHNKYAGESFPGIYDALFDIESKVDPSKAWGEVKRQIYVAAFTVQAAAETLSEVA
row,SMILES,Ki [nM]
1,NCCCC[C@H](NC(=O)N[C@@H](CCC(=O)O)C(=O)O)C(=O)O,44.3
2,O=C(O)CC[C@H](NC(=O)N[C@@H](CCCCNC(=O)CCOCCOCCOCCOCCOCCOCCOCCOCCNC(=O)CCCC[C@@H]1SC[C@@H]2NC(=O)N[C@@H]21)C(=O)O)C(=O)O,6.39
3,O=C(O)CC[C@H](NC(=O)N[C@@H](CCCCNC(=O)Nc1ccccc1OCCNC(=O)CCOCCOCCOCCOCCOCCOCCOCCOCCOCCOCCOCCOCCNC(=O)CCCC[C@@H]1SC[C@@H]2NC(=O)N[C@@H]21)C(=O)O)C(=O)O,7.6
4,O=C(O)CC[C@H](NC(=O)N[C@@H](CCCCN(Cc1ccccc1)C(=O)CCOCCOCCOCCOCCOCCOCCOCCOCCOCCOCCOCCOCCNC(=O)CCCC[C@@H]1SC[C@@H]2NC(=O)N[C@@H]21)C(=O)O)C(=O)O,3.42
5,O=C(O)CC[C@H](NC(=O)N[C@@H](CCCCNC(=O)Nc1ccc(Br)cc1OCCNC(=O)CCOCCOCCOCCOCCOCCOCCOCCOCCOCCOCCOCCOCCNC(=O)CCCC[C@@H]1SC[C@@H]2NC(=O)N[C@@H]21)C(=O)O)C(=O)O,3.88
6,O=C(O)CC[C@H](NC(=O)N[C@@H](CCCCNC(=O)Cc1ccccc1OCCNC(=O)CCOCCOCCOCCOCCOCCOCCOCCOCCOCCOCCOCCOCCNC(=O)CCCC[C@H]1SC[C@H]2NC(=O)N[C@H]21)C(=O)O)C(=O)O,28.1
7,O=C(O)CC[C@H](NC(=O)N[C@@H](CCCCNC(=O)c1ccccc1OCCNC(=O)CCOCCOCCOCCOCCOCCOCCOCCOCCOCCOCCOCCOCCNC(=O)CCCC[C@@H]1SC[C@@H]2NC(=O)N[C@@H]21)C(=O)O)C(=O)O,11
8,O=C(O)CC[C@H](NC(=O)N[C@@H](CCCCNC(=O)CCOCCOCCOCCOCCOCCOCCOCCOCCOCCOCCOCCOCCNC(=O)CCCC[C@@H]1SC[C@@H]2NC(=O)N[C@@H]21)C(=O)O)C(=O)O,10.5

# Compounds with a lower Ki, results first:
row,Ki [nM],SMILES
1,0.377,CC(=O)NCCOc1ccccc1NC(=O)NCCCC[C@H](NC(=O)N[C@@H](CCC(=O)O)C(=O)O)C(=O)O
2,1.58,CC(=O)NCCOc1ccccc1CC(=O)NCCCC[C@H](NC(=O)N[C@@H](CCC(=O)O)C(=O)O)C(=O)O
3,0.601,CC(=O)NCCOc1ccccc1C(=O)NCCCC[C@H](NC(=O)N[C@@H](CCC(=O)O)C(=O)O)C(=O)O
4,0.221,CC(=O)NCCOc1cc(Br)ccc1NC(=O)NCCCC[C@H](NC(=O)N[C@@H](CCC(=O)O)C(=O)O)C(=O)O
5,0.312,CC(=O)N(CCCC[C@H](NC(=O)N[C@@H](CCC(=O)O)C(=O)O)C(=O)O)Cc1ccccc1
6,0.174,CC(=O)NCCCC[C@H](NC(=O)N[C@@H](CCC(=O)O)C(=O)O)C(=O)O
7,0.0449,CC(=O)N(CCCC[C@H](NC(=O)N[C@@H](CCC(=O)O)C(=O)O)C(=O)O)Cc1ccc(Br)cc1
8,0.268,CC(=O)NCCOc1cc(Br)ccc1C(=O)NCCCC[C@H](NC(=O)N[C@@H](CCC(=O)O)C(=O)O)C(=O)O
9,0.722,CC(=O)NCCOc1cc(Cl)ccc1C(=O)NCCCC[C@H](NC(=O)N[C@@H](CCC(=O)O)C(=O)O)C(=O)O
10,1.01,CC(=O)NCCOc1cc(F)ccc1C(=O)NCCCC[C@H](NC(=O)N[C@@H](CCC(=O)O)C(=O)O)C(=O)O
11,0.6,CC(=O)NCCOc1cc(I)ccc1C(=O)NCCCC[C@H](NC(=O)N[C@@H](CCC(=O)O)C(=O)O)C(=O)O
